Source: PubChem BioAssay
Shown are actives, neighbours in structure and some others; about 1.5% of the full set was active somewhere.
NR2E3 ag-1: NR2E3 (human) agonism; Q9Y5X4; GST-NR2E3/biotin-RetCOR TR-FRET, 1536-well; inhibition of corepressor binding, % at 4.78 µM; hit rate 0.12% among 320,000;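 active = percent inhibition above the cutoff of mean plus 3 SD of all tested compounds, set per screening campaign, cut at about 20% in these data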;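 also: 0% = DMSO wells and 100% = biotin wells as full block of FRET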
Target sequence (Q9Y5X4 whole entry, looked up): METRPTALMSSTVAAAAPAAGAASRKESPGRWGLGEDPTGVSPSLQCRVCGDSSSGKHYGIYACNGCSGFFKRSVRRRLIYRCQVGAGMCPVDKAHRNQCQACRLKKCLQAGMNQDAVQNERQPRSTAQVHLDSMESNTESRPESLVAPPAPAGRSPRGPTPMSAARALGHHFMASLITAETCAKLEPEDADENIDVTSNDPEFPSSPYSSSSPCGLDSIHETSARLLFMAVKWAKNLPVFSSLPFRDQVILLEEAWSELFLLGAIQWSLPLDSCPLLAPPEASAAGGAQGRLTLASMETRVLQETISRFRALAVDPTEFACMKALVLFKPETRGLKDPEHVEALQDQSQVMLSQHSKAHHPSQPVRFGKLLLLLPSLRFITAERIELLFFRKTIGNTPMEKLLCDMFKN
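System: GST-tagged NR2E3 plus biotinylated RetCOR corepressor; Amount: 1.35 nM GST-tagged NR2E3 final; Dosing: single nominal compound dose of 4.8 µM; Schedule: 5 h incubation at 4 °C; Technique: TR-FRET with europium anti-GST and streptavidin-D2, 340 nm excitation; Controls: biotin wells as high control, 0.6% DMSO wells as low control.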
Rev-erbA mod: modulates human Rev-erb alpha binding to DNA | AID 1259318 | activity, % at 10 µM | P20393 | hit rate 0.79% among 370,000 | Rev-erbα–FITC-DNA binding, fluorescence polarization, 90 min;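 active = activity above about 14%, limit read from the data; passing the limit was not always enough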;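 also: 0% = DMSO wells with 35 nM protein and 100% = DMSO wells with 750 nM protein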
NR2E3 ag-2: activates human NR2E3 receptor; Q9Y5X4; CHO-S Gal4-NCOR/VP16-NR2E3 two-hybrid, luciferase; inhibition of corepressor binding, % at 3.98 µM; hit rate 0.35% among 360,000;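 active = inhibition above the mean of all tested compounds plus 3 SD, cut at about 70% in these data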;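 also: 0% = DMSO with NR2E3 transfected cells and 100% = cells lacking NR2E3 construct; higher means lower luciferase signal from less NR2E3 corepressor binding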
PG9 Ab binder: binds the HIV-1 gp120 antibody PG9; hit rate 0.43% among 360,000; inhibition, % at 6.7 µM; TR-FRET gp120-PG9 antibody binding; in the data active = inhibition above about 8.5%
PG9 binder conf: PG9 antibody binding, confirmed | shares compounds with PG9 Ab binder | TR-FRET PG9 antibody binding, biochemical | inhibition, % at 6.7 µM | hit rate 90% among 1,500 | AID 651571; in the data active = inhibition above about 9%
PGV04 Ab binding: counter-screen for PG9 binders: binding control antibody PGV04; shares compounds with PG9 Ab binder; hit rate 95% among 1,500; inhibition, % at 6.7 µM; TR-FRET PGV04 antibody-gp120 binding, biochemical; in the data active = inhibition above about 9.5%
PG9 binder DR: PG9 antibody binding, dose response; shares compounds with PG9 Ab binder; TR-FRET PG9 antibody-gp120 binding inhibition; IC50, µM; 95 tested, under 10 active; AID 651848; in the data active = IC50 below about 10 µM
PGV04 binding DR: counter-screen for PG9 binders: binding to control antibody PGV04; shares compounds with PG9 Ab binder; TR-FRET binding to control antibody PGV04; IC50, µM; hit rate 20% among 95
PG126 DR counter: PG126 binding, dose response counter-screen; AID 651939; shares compounds with PG9 Ab binder; TR-FRET binding to antibody PG126, counterscreen; IC50, µM; hit rate 20% among 95
Numbers without * were called inactive; i = inactive; . = no result given. Rule as the data show it, unless noted: active = IC50 below about 9 µM; inactive = the rest.

SMILES	NR2E3 ag-1	Rev-erbA mod	NR2E3 ag-2	PG9 Ab binder	PG9 binder conf	PGV04 Ab binding	others
CCc1nc(Nc2ccccc2OC)c2oc3ccccc3c2n1	1.5	-1.4	-24.2	-2.1	.	.
CN(CC(=O)Nc1cccc(F)c1)C(=O)c1cccc(S(=O)(=O)N2CCN(c3ccccc3)CC2)c1	-2.8	-2.6	25.9	-1.6	.	.
COc1ccccc1Nc1nc2ccc(C)cc2cc1C#N	1.6	8.4	-5.5	0.8	.	.
N#Cc1cn(-c2ccccc2)nc1-c1ccc2c(c1)OCCO2	-0.5	21.0	-46.9	23.9*	19.6*	27.9*
COc1ccc(CCn2c(SCC(=O)Nc3cc(C)on3)nc3ccsc3c2=O)cc1OC	1.1	11.9	4.0	35.6*	45.7*	55.9*
COc1ccccc1C(=O)NC1CCCCN(Cc2cccc(F)c2)C1=O (stereo not given)	.	-10.9	.	.	.	.
Cc1cc(C)cc(NC(=O)COC(=O)c2ccc3c(c2)OCCO3)c1	-0.4	1.5	-18.1	7.8	.	.
CCCc1c(-c2ccccc2F)ncn1CCc1ccccc1OC	.	11.2	-15.0	1.0	.	.
COc1ccc(C(=O)NCCNc2nc3ccc(C)cc3cc2C#N)cc1	-0.7	-5.9	-29.7	45.1*	12.1*	36.3*
O=C(Cn1c2ccccc2c(=O)c2cc([N+](=O)[O-])ccc21)Nc1ccccc1Cl	-3.5	9.5	-48.6	11.9*	16.0*	18.2*
Cc1ccc(C)c(NC(=O)C2CCCN(S(=O)(=O)c3ccc4[nH]c(=O)ccc4c3)C2)c1 (stereo not given)	0.1	10.0	-0.6	15.9*	12.7*	20.6*
COc1ccccc1NC(C)=O	-1.8	-3.2	1.2	11.7*	6.5	8.0
O=C(NCCc1ccc(Cl)cc1)c1ccc2nc[nH]c2c1	-1.0	-1.2	-27.4	-0.8	.	.
COC(=O)c1cc(Br)c(=O)n(-c2cc(C)on2)c1	7.6	6.4	11.1	9.8*	20.6*	26.3*
CCCC1=Nc2cc(C(=O)NCCCN3CCOCC3)ccc2Sc2ccccc21	1.4	3.8	-13.3	12.4*	11.5*	14.9*
O=[N+]([O-])c1ccc2nc(C3CCCCC3)[nH]c2c1	1.0	-2.8	-45.6	-2.5	.	.
COc1cc(NC(=O)c2cc3ccccc3o2)c(OC)cc1Cl	-0.2	16.3	-28.0	20.2*	18.1*	34.1*
COc1ccc(C(=O)N2CC3(CC(c4cccc([N+](=O)[O-])c4)=NO3)C[C@H]2C(=O)NCC(N)=O)cc1 (stereo not given in full)	2.5	1.6	-12.5	-1.1	.	.
CCOc1cc(C2C(C#N)=C(N)SC(N)=C2C#N)ccc1OCCN1CCOCC1	4.1	4.6	13.3	13.1*	14.9*	20.9*
CC(=O)[C@@]1(O)CCC2C3C[C@H](C)C4=CC(=O)C=CC4(C)[C@@]3(F)[C@@H](O)C[C@@]21C (stereo not given in full)	.	6.0	.	.	.	.
Cc1[nH]c2ccccc2c1C1=CC(=O)C=CC1=O	.	17.0	26.5	10.4*	20.3*	25.0*
O=C(Nc1ccc(N2C(=O)C3CCCCC3C2=O)cc1Cl)c1cccs1 (stereo not given)	-1.9	8.3	-23.4	18.2*	30.1*	45.7*
COc1cc(/C=C/C(=O)OCC(=O)Nc2ccccc2Cl)cc(OC)c1OC	-1.2	-11.0	-6.8	22.8*	26.5*	41.4*
COC(=O)[C@H](C(C)C)N(CCCc1cn(CC2CCCCC2)nn1)S(=O)(=O)c1ccccc1Br	.	4.4	.	.	.	.
Cc1ccc(CN2CCCCC(NC(=O)Nc3ccccc3)C2=O)cc1 (stereo not given)	.	0.5	.	.	.	.
SMILES	NR2E3 ag-1	Rev-erbA mod	NR2E3 ag-2	PG9 Ab binder	PG9 binder conf	PGV04 Ab binding	others
N#Cc1c(-c2cccs2)cc(-c2cccs2)[nH]c1=O	9.6	3.9	-14.4	6.4	.	.
COc1ccc2oc(=O)c(C(=O)NCc3ccc(C)cc3)cc2c1	-2.8	3.5	-0.8	8.8*	16.0*	23.9*
CNC(=O)NC(=O)CSc1nc(-c2cccs2)c(C#N)c(=O)[nH]1	.	5.4	-13.2	57.8*	57.8*	69.5*
O=Cc1cn(-c2ccccc2)nc1-c1ccc2c(c1)OCCO2	2.6	0.6	-87.7	-0.6	.	.
Cc1noc(C(=O)Nc2ccc3c(c2)OCO3)c1Cl	3.8	-5.2	-74.0	-0.4	.	.
CC(C)C[C@H]1COc2cc(N3CCCC3)ccc2S(=O)(=O)N1C	.	-7.4	.	.	.	.
CCCOc1ccc(C2C(C(=O)c3ccc(C)o3)=C(O)C(=O)N2Cc2ccco2)cc1 (stereo not given)	13.1	-1.4	-4.3	13.7*	15.9*	20.9*
CSc1nc(-c2cccs2)c(C#N)c(=O)[nH]1	17.1	-8.8	-18.7	49.0*	54.9*	68.1*
O=C(Cn1ccc2ccccc2c1=O)NCC1COc2ccccc2O1 (stereo not given)	-0.4	-0.6	-4.0	16.7*	20.7*	26.8*
Cc1cc(N2C(=O)C(O)=C(C(=O)c3ccc(C)o3)C2c2cccc(Cl)c2)no1 (stereo not given)	.	-2.4	-2.8	8.7*	17.4*	23.7*
COc1cccc(N2C(=NC(=O)c3ccccc3)SC3CS(=O)(=O)CC32)c1 (stereo not given)	2.7	8.7	-27.2	11.2*	10.3*	14.3*
O=C(COC(=O)c1cc([N+](=O)[O-])ccc1N1CCOCC1)Nc1ccc(Cl)cc1	1.6	-1.4	-24.9	1.4	.	.
O=C(CCCCCn1c(=S)[nH]c2cc3c(cc2c1=O)OCO3)NCCc1ccccc1	14.1	18.1	-2.9	19.9*	17.5*	24.0*
O=c1oc2cc(O)ccc2c2ccccc12	12.8	-4.9	-8.2	22.3*	28.6*	37.5*
CCCc1[nH]nc2c1C(c1ccc(OCCN3CCOCC3)c(OC)c1)C(C#N)=C(N)O2 (stereo not given)	3.9	1.2	6.3	0.2	.	.
CCOc1ccc(CC(=O)Nc2c(C(=O)Nc3ccccc3)oc3ccccc23)cc1OCC	4.7	12.7	-15.5	23.4*	21.7*	33.4*
Cc1ccc2c(Cl)c(C(=O)Nc3ccc4c(c3)OCO4)sc2c1	-5.9	11.0	-69.2	14.4*	26.4*	52.8*
O=C1CCC[C@H]2C[C@H](NCc3ccc(Cl)c(Cl)c3)CC[C@]23CCCN13	.	-1.5	.	.	.	.
CN(CCOC(=O)c1cc2ccccc2o1)C1CN(Cc2cn(Cc3ccccc3F)nn2)S(=O)(=O)C1 (stereo not given)	.	-1.4	.	.	.	.
O=C(Nc1nc(-c2ccccc2)nc2ccccc12)c1ccc(F)cc1	4.4	1.9	0.9	11.0*	15.8*	27.1*
Cc1csc(NC(=O)COc2ccc3c(C)cc(=O)oc3c2)n1	-42.1	-8.2	-14.6	15.4*	20.5*	29.7*
